The subject of experiment [1] is hpol η. As to the kind of experiment: Steady-state kinetic analysis of hpol η activity in the presence of inhibitor. The class given is biochemical, human. As to conditions: for kcat: varying dTTP. In short, it runs like this:
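Recombinant hpol η (His/GST-tagged in E. coli BL21(DE3), nickel then GST affinity, GST cleaved) in the fluorescence strand-displacement assay (TAMRA-labelled displaced strand), in 50 mM Tris pH 8.0, 40 mM NaCl, 2 mM DTT, 0.01% Tween-20. dTTP was 1–100 µM and inhibitor 0 or 1–50 µM. RFU were converted to product, linear velocities fit to a hyperbola and corrected for enzyme concentration to give kcat and Km,dTTP.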

Experiment [2] concerns the target HIV-1 RT (Human immunodeficiency virus type 1 group M subtype B, UniProt P04585). As to the kind of experiment: Fluorescence-based polymerase assay, HIV-1 RT. The class given is biochemical.
The target in experiment [3] is T1, human DNA polymerase eta (hpol η) (Homo sapiens, UniProt Q9Y253).
T1 sequence (Q9Y253 1-437): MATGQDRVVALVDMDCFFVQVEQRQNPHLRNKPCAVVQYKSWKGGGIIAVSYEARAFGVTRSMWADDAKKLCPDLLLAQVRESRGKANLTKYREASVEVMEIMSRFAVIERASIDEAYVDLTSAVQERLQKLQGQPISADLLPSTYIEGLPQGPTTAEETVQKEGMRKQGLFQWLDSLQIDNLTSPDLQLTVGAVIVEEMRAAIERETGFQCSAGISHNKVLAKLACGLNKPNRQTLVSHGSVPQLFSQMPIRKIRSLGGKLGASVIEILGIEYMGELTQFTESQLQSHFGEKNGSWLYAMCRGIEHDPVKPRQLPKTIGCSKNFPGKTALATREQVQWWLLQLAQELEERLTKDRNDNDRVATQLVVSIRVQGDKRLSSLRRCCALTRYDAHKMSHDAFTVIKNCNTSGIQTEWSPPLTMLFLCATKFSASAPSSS
In words: Fluorescence-based polymerase strand-displacement assay, hpol η. The class given is biochemical. As to conditions: IC50 for inhibition of hpol η, 10 nM hpol η, 50 nM DNA, 0.1 mM dTTP; mean ± standard deviation, triplicate.

For experiment [4], the target named is T2, human Y-family DNA polymerase kappa (hpol κ) (Homo sapiens, UniProt Q9UBT6).
T2 sequence (Q9UBT6 19-526): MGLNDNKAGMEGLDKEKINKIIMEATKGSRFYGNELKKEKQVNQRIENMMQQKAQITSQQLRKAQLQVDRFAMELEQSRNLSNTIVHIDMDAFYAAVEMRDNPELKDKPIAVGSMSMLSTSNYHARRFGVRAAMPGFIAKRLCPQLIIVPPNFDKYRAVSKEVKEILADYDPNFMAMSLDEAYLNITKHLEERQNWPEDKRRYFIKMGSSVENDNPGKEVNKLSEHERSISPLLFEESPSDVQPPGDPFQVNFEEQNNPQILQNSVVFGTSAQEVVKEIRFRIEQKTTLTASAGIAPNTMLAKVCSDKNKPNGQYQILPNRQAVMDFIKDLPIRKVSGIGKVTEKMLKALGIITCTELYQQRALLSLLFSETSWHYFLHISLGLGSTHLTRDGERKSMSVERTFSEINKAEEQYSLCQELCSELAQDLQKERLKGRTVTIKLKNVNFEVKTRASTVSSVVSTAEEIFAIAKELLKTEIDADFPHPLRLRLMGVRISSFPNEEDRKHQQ
In words: Fluorescence-based polymerase assay, hpol κ. The class given is biochemical.

For experiment [5], the target named is T3, Dpo4 (Saccharolobus solfataricus, UniProt Q97W02).
T3 sequence (Q97W02 1-352): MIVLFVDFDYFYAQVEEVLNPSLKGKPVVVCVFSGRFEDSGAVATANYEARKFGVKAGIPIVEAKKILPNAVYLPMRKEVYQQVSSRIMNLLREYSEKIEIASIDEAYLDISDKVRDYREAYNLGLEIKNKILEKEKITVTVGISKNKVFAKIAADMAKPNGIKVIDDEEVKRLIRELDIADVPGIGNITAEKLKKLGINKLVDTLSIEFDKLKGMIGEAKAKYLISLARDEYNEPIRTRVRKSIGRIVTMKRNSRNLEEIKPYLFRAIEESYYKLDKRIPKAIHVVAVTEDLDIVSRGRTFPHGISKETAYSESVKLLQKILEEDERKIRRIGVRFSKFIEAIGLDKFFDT
In words: Fluorescence-based polymerase assay, Dpo4. The class given is biochemical, Sulfolobus solfataricus.

Experiment [6] deals with T4, Dpo1 (Saccharolobus solfataricus, UniProt P26811).
T4 sequence (P26811 1-882): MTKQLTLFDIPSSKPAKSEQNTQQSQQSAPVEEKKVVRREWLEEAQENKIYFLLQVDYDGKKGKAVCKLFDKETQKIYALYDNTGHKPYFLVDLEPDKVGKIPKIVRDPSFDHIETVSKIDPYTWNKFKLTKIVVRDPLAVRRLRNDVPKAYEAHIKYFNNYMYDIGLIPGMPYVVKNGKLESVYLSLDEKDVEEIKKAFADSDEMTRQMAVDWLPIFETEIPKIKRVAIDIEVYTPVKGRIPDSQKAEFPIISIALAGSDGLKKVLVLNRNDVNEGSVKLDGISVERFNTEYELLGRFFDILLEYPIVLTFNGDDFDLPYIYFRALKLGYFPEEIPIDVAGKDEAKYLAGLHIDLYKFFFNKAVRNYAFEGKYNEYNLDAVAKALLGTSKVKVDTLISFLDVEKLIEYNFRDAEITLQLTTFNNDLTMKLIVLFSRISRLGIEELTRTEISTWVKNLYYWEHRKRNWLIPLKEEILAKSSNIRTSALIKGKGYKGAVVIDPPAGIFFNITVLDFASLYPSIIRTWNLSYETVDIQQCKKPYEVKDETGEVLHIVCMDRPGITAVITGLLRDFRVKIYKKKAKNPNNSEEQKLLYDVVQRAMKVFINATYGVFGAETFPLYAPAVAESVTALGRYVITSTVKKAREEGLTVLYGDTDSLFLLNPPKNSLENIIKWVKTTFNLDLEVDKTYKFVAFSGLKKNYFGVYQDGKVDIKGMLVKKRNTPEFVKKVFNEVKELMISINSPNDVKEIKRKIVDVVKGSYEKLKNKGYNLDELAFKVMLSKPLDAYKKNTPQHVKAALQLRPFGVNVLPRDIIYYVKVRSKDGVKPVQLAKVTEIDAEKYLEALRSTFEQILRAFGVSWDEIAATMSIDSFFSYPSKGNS
In words: Fluorescence-based polymerase assay, Dpo1. The class given is biochemical, S. solfataricus.

Read-outs that look alike come from different tables or passages of the source.

A word on the Km: it is the concentration of substrate that gives half-maximal velocity. By kcat is commonly meant the maximal rate divided by the concentration of active sites. What is called IC50 is the concentration at which inhibition is half-maximal. The low end stands for inhibition by little substance, the high end for a need for much substance. Consider `O=C1NC(=S)NC(=O)C1=Cc1cn(C(=O)c2ccccc2Br)c2ccc(Cl)cc12` [ITBA-12, 5-((1-(2-bromobenzoyl)-5-chloro-1H-indol-3-yl)methylene)-2-thioxodihydropyrimidine-4,6(1H,5H)-dione], for which the Km in experiment [1] (read-out: Km,dTTP, varying dTTP, [ITBA-12] 1 μM) stood at 6.7 ± 0.9 µM; in experiment [1] (read-out: Km,dTTP, varying dTTP, [ITBA-12] 10 μM) it was 7.6 ± 1 µM; in experiment [1] (read-out: Km,dTTP, varying dTTP, [ITBA-12] 20 μM), 8.5 ± 1.4 µM; in experiment [1] (read-out: Km,dTTP, varying dTTP, [ITBA-12] 40 μM), 15 ± 2 µM; in experiment [1] (read-out: Km,dTTP, varying dTTP, [ITBA-12] 50 μM) it was 26.7 ± 5.6 µM. Also, the kcat came to 0.065 ± 0.0017 s⁻¹ in experiment [1] ([ITBA-12] 1 μM); 0.0717 ± 0.0017 s⁻¹ in experiment [1] ([ITBA-12] 10 μM); 0.0667 ± 0.0033 s⁻¹ in experiment [1] ([ITBA-12] 20 μM); 0.07 ± 0.0033 s⁻¹ in experiment [1] ([ITBA-12] 40 μM); 0.0583 ± 0.005 s⁻¹ in experiment [1] ([ITBA-12] 50 μM). In addition, the IC50 in experiment [2] was ~80 µM; in experiment [3] it was 29.8 ± 2.7 µM; in experiment [4], 59 ± 11 µM; in experiment [5] it was ~80 µM; in experiment [6] it was ~80 µM. For the same molecule, the “IC50 for hpol κ relative to hpol η” value in experiment [4] (hpol κ versus hpol η) is “twice as high”.

The values are drawn from article PMC3746001 (ACS chemical biology, 2013).
